As usually defined, the viability is a read-out of living cells in per cent, often relative to untreated cells. One may read the inhibition as the relative decrease from the control value, in per cent.

Test [1] can be described thus: Her2 expression decrease, cell viability multiplex – SKBR3 breast tumor cells, AlphaScreen, ATP viability, primary screen (AID 461;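 active = Her2 level under about 52% in both replicate screens, with viability over 70% of control, limit read from the data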;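 as to Her2 level: lower value means less Her2 protein in the cells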;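 as to viability: percent of carrier control wells set as 100% viability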). As to conditions: SKBR3 Her2 protein level, 18-24 h, measured here: SKBR3 viability, ATP luminescence, at 10 µM.
The target of test [2] is Receptor tyrosine-protein kinase erbB-2 (Homo sapiens) (UniProt P04626). The description is as above. As to conditions: 18-24 h, at 10 µM, stronger effect = lower value.
Test [3] can be described thus: reduced viability of SK-BR-3 breast cancer cells – cell-based, 24 h, human, pilot screen (AID 572;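 active = viability at or below 10% of carrier control in both of two separate runs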;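 also: compound exposure lasted between 18 and 24 h rather than exactly 24 h; 100% = carrier-treated control wells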). As to conditions: SK-BR-3 viability, CellTiter-Glo luminescence, at 10 µM, stronger effect = lower value. On the technique in general: ATP-based viability assays read luminescence as a measure of living cells.
The nature of test [4]: HUVEC growth inhibition – cell-based, human, primary screen (AID 575;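 active = viability at or below 30% in both replicate assays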;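 also: 100% = median of untreated cell wells with 0.1% DMSO on each plate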). As to conditions: HUVEC proliferation, CellTiter-Glo luminescence, 72 h; at 10 µM; stronger effect = lower value. The essentials: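 Test system – primary HUVEC, no more than 12 passages · Dosing – one dose, 10 µM final, 0.1% DMSO · Times – 72 h treatment at 37 °C · Measured by – ATP-based CellTiter-Glo luminescent read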

A short description of test [5]: H69AR cell proliferation blockers – human, duplicate replicates, primary screen (AID 580).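 Also: 100% = mean luminescence of untreated wells and 0% = no signal.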 As to conditions: H69AR lung tumor cells viability, ATP luminescence, 72 h; at 10 µM; stronger effect = lower value.
Test [6] can be described thus: MRP1 drug-resistance reversers in H69AR cells – cell-based, doxorubicin co-treatment, pilot screen (AID 601;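 active = viability loss from added drug above about 55%, and viability with drug at most 40%, in both replicates, limit read from the data, passing the limit was not always enough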). As to conditions: CellTiter-Glo, 72 h, at 10 µM; for differential viability (reversal): stronger effect = higher value.
Test [7] can be described thus: yeast transport mutant growth inhibition pilot in 384-well plates, post-Golgi transport modulator project (AID 636; in the data active = inhibition above about 31%). As to conditions: absorbance 615 nm, about 18 h, stronger effect = higher value.
The nature of test [8]: growth suppression of yeast trafficking mutant, preliminary HTS, modulators of trafficking downstream of Golgi apparatus project, 1536-format plate, OD 615 nm (AID 637; in the data active = inhibition above about 30%). As to conditions: yeast transport mutant growth, absorbance 615 nm, 18 h; stronger effect = higher value.
The mark [9] stands for this setting: H69AR cells + 2 uM doxorubicin, measured here: viability with 2 uM doxorubicin, stronger effect = lower value.
The mark [10] stands for this setting: H69AR cells, compound alone cytotoxicity.

Active and inactive are the calls of the source.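 The calls were made as follows, unless noted: active = viability at or under a set limit in both replicates, limit being median viability minus 3 SD (cut at about 48% in these data, passing the limit was not always enough); inconclusive = at or under the limit in just one replicate; inactive = at or above the limit in both replicates.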 Peptide text beside a SMILES is read from it. * marks the point of attachment. Boc = CC(C)(C)OC(=O)*

Chain of Receptor tyrosine-protein kinase erbB-2 (Homo sapiens) (P04626 whole entry, looked up): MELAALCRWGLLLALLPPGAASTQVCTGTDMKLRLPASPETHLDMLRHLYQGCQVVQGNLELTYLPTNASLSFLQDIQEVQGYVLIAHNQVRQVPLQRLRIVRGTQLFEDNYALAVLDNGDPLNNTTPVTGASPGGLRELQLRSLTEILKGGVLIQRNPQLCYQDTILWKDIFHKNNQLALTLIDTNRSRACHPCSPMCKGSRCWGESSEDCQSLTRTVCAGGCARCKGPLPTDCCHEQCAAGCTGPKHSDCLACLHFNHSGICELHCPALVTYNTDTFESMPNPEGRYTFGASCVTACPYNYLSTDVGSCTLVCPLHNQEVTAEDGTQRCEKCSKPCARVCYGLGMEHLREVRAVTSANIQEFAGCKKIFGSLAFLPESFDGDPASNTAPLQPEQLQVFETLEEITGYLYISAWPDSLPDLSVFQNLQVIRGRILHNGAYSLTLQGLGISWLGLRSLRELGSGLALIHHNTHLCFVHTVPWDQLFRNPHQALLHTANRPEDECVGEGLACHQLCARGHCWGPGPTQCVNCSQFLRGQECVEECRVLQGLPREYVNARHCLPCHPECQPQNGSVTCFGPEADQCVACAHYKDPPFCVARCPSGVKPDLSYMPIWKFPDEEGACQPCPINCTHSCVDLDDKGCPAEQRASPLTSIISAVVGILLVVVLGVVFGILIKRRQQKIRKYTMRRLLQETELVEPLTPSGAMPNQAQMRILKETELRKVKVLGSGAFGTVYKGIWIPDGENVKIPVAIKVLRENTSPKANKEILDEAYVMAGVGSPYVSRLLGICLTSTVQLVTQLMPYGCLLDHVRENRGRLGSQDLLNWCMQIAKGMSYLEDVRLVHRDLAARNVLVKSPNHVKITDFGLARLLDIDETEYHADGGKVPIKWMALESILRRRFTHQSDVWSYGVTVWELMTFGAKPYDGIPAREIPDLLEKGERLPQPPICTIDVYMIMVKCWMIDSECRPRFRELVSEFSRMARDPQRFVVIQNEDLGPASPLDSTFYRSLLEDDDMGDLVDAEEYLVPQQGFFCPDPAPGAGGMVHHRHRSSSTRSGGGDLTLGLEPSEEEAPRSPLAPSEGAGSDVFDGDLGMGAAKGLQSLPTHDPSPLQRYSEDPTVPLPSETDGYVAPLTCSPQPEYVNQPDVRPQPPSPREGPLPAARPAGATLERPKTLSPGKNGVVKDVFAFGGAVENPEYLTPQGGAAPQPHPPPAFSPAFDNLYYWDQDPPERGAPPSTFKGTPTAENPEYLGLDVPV

For `COc1ccc2c(-c3cccnc3)cc(=O)[nH]c2c1`, the viability in test [1] is 116%; in test [3], 116% (inactive); in test [4], 87.2% (inactive); in test [5], 96% (inactive); in test [6] (setting [9]) it was 87.2%; in test [6] (setting [10]), 96%. Further, in test [2], the Her2 level was 93.5% (inactive). The differential viability (reversal) in test [6] (H69AR cells + 2 uM doxorubicin) is 8.77% (inactive). The inhibition in test [7] was -6.4% (inactive); in test [8], 4.43% (inactive).
As to `CCOC(=O)C1CCCN(C(=O)c2ccc3c(=O)n(CCOC)c(=S)[nH]c3c2)C1` (stereo not given), the viability is 94% in test [1]; 94% (inactive) in test [3]; 80.6% (inactive) in test [4]; 88.6% (inactive) in test [5]; 77.1% in test [6] (setting [9]); 88.6% in test [6] (setting [10]). Further, in test [2], the Her2 level was 83% (inactive). For the same molecule, in test [6] (H69AR cells + 2 uM doxorubicin), the differential viability (reversal) is 11.5% (inactive). The inhibition in test [7] is -4.8% (inactive); in test [8], -0.33% (inactive).
Consider `COc1ccc2cc(C(c3nnnn3C3CCCCC3)N3CCCCCC3)c3nnnn3c2c1` (stereo not given), for which the viability in test [1] is 94%; in test [3], 94% (inactive); in test [4], 81.6% (inactive); in test [5] it was 64.3% (inactive); in test [6] (setting [9]) it was 67.2%; in test [6] (setting [10]), 64.3%. Moreover, the Her2 level in test [2] is 72.5% (inactive). In addition, the differential viability (reversal) in test [6] (H69AR cells + 2 uM doxorubicin) is -2.87% (inactive). The inhibition in test [7] was -4.8% (inactive); in test [8] it was -2.86% (inactive).
On to `CC(=O)Oc1ccc(CCC(C)OC(C)=O)cc1` (stereo not given), for which the viability in test [1] was 101%; in test [3], 101% (inactive); in test [4], 93.2% (inactive); in test [5] it was 99.7% (inactive); in test [6] (setting [9]), 96.9%; in test [6] (setting [10]) it was 99.7%. For the same molecule, the Her2 level in test [2] was 92% (inactive). Moreover, the differential viability (reversal) in test [6] (H69AR cells + 2 uM doxorubicin) was 2.78% (inactive). The inhibition in test [7] is -6.13% (inactive); in test [8] it was -1.13% (inactive).
With `CC1CCc2c(sc(N)c2C(N)=O)C1` (stereo not given), the viability was 95.5% in test [1]; 95.5% (inactive) in test [3]; 86.7% (inactive) in test [4]; 91.5% (inactive) in test [5]; 84.9% in test [6] (setting [9]); 91.5% in test [6] (setting [10]). Also, the Her2 level in test [2] was 81% (inactive). Moreover, the differential viability (reversal) in test [6] (H69AR cells + 2 uM doxorubicin) was 6.62% (inactive). The inhibition in test [7] was -0.26% (inactive); in test [8], 4.5% (inactive).
With `CC(C)(C)OC(=O)N1CCCC1C(=O)NC(Cc1ccccc1)C(=O)O` (stereo not drawn) (Boc-Pro-Phe-OH; configuration not given here), the viability in test [1] was 116%; in test [3], 116% (inactive); in test [4], 96.1% (inactive); in test [5] it was 104% (inactive); in test [6] (setting [9]), 95.2%; in test [6] (setting [10]) it was 104%. The Her2 level in test [2] is 102% (inactive). Moreover, in test [6] (H69AR cells + 2 uM doxorubicin), the differential viability (reversal) is 8.93% (inactive). The values for the inhibition in test [7] and in test [8] were -4.59% (inactive) and 0.48% (inactive), respectively.
For the molecule `O=C1CN(C(=O)CN2CCCC2)C(c2ccccc2)c2cc(Br)ccc2N1` (stereo not given), the viability in test [1] was 94%; in test [3] it was 94% (inactive); in test [4] it was 75.8% (inactive); in test [5], 102% (inactive); in test [6] (setting [9]) it was 97.2%; in test [6] (setting [10]), 102%. For the same molecule, the Her2 level in test [2] was 91% (inactive). The differential viability (reversal) in test [6] (H69AR cells + 2 uM doxorubicin) is 4.63% (inactive). For the same molecule, the values for the inhibition in test [7] and in test [8] were -4.67% (inactive) and 1.61% (inactive), respectively.
Regarding `O=C(NCc1ccccc1)c1ccc(OC2CSC2)cc1`, the viability is 88% in test [1]; 88% (inactive) in test [3]; 91.5% (inactive) in test [4]; 112% (inactive) in test [5]; 93.6% in test [6] (setting [9]); 112% in test [6] (setting [10]). In addition, in test [2], the Her2 level is 103% (inactive). Moreover, the differential viability (reversal) in test [6] (H69AR cells + 2 uM doxorubicin) is 18.5% (inactive). For the same molecule, the inhibition in test [7] was 2.34% (inactive); in test [8] it was -11% (inactive).
As for `O=C(Cn1cccc1C(=O)c1ccccc1)NCCN1CCOCC1`, the viability in test [1] was 98%; in test [3], 98% (inactive); in test [4] it was 111% (inactive); in test [5], 90% (inactive); in test [6] (setting [9]), 87.4%; in test [6] (setting [10]), 90%. Moreover, in test [2], the Her2 level is 89.5% (inactive). Also, in test [6] (H69AR cells + 2 uM doxorubicin), the differential viability (reversal) was 2.57% (inactive). Moreover, the inhibition in test [7] is -0.79% (inactive); in test [8] it was 0.97% (inactive).
As to `Cc1c(NC(=O)C(C)OC(=O)COc2cccc3c2OC(C)(C)C3)c(=O)n(-c2ccccc2)n1C` (stereo not given), the viability in test [1] was 112%; in test [3], 112% (inactive); in test [4], 124% (inactive); in test [5], 92% (inactive); in test [6] (setting [9]), 93.3%; in test [6] (setting [10]), 92%. In addition, in test [2], the Her2 level is 106% (inactive). The differential viability (reversal) in test [6] (H69AR cells + 2 uM doxorubicin) is -1.3% (inactive). In addition, the inhibition in test [7] was -4.47% (inactive); in test [8], 17.2% (inactive).
`Cc1[nH]c(=O)[nH]c(=O)c1S(=O)(=O)N1c2ccc(F)cc2CCC1C` (stereo not given): the viability in test [1] is 97.5%; in test [3] it was 97.5% (inactive); in test [4] it was 100% (inactive); in test [5], 95.7% (inactive); in test [6] (setting [9]) it was 99.6%; in test [6] (setting [10]), 95.7%. The Her2 level in test [2] was 90% (inactive). The differential viability (reversal) in test [6] (H69AR cells + 2 uM doxorubicin) is -3.9% (inactive). The inhibition was -6.97% (inactive) in test [7] and 3.17% (inactive) in test [8].
With `COc1ccc(N2C(N)=C(C#N)C(c3cccnc3)C3=C2CC(C)(C)CC3=O)cc1` (stereo not given), the viability in test [1] was 106%; in test [3], 106% (inactive); in test [4], 79.5% (inactive); in test [5], 20.6% (active); in test [6] (setting [9]), 23.6%; in test [6] (setting [10]), 20.6%. In addition, the Her2 level in test [2] is 90% (inactive). Further, in test [6] (H69AR cells + 2 uM doxorubicin), the differential viability (reversal) was -3% (inactive). Also, the inhibition in test [7] is -8.9% (inactive); in test [8], 0.32% (inactive).
Consider `CCOC(=O)c1ccc(Oc2cc(C)nc(SC)n2)cc1`, for which the viability in test [1] was 88.5%; in test [3], 88.5% (inactive); in test [4], 36.8% (inactive); in test [5] it was 16.5% (active); in test [6] (setting [9]), 68.5%; in test [6] (setting [10]), 16.5%. For the same molecule, the Her2 level in test [2] was 99% (inactive). Moreover, in test [6] (H69AR cells + 2 uM doxorubicin), the differential viability (reversal) is -52% (inactive). For the same molecule, the inhibition in test [7] is -5.54% (inactive); in test [8] it was 2.3% (inactive).
On to `Cc1ccc(-c2noc(CCC(=O)NC3CCCc4ccccc43)n2)cc1` (stereo not given), for which the viability in test [1] is 75%; in test [3], 75% (inactive); in test [4], 83.6% (inactive); in test [5], 92.5% (inactive); in test [6] (setting [9]), 86.4%; in test [6] (setting [10]), 92.5%. In test [2], the Her2 level was 85.5% (inactive). Further, the differential viability (reversal) in test [6] (H69AR cells + 2 uM doxorubicin) was 6.05% (inactive). Also, the inhibition in test [7] is -4.87% (inactive); in test [8] it was -4.67% (inactive).
Consider `CN(C)c1ccc(CNn2cnnc2)cc1`, for which the viability is 104% in test [1]; 104% (inactive) in test [3]; 95.8% (inactive) in test [4]; 100% (inactive) in test [5]; 105% in test [6] (setting [9]); 100% in test [6] (setting [10]). Besides, the Her2 level in test [2] is 88.5% (inactive). Besides, in test [6] (H69AR cells + 2 uM doxorubicin), the differential viability (reversal) is -4.28% (inactive). In addition, the inhibition in test [7] was -4.08% (inactive); in test [8], 0.67% (inactive).
For the molecule `CCCCOc1ccc(-c2nnc(N)s2)cc1`, the viability in test [1] was 85.5%; in test [3], 85.5% (inactive); in test [4], 93.3% (inactive); in test [5], 98.5% (inactive); in test [6] (setting [9]), 85.9%; in test [6] (setting [10]), 98.5%. Besides, the Her2 level in test [2] was 98% (inactive). Further, the differential viability (reversal) in test [6] (H69AR cells + 2 uM doxorubicin) is 12.6% (inactive). For the same molecule, the inhibition in test [7] was 3.33% (inactive); in test [8] it was 1.15% (inactive).

For the origin of these results see PubChem BioAssay.
